Common to all, as to format: functional, cell-based
The test system of test [1] is HepG2. As to the kind of experiment: Induction of autophagy in human HepG2 cells assessed as increase in ATG4b protein level up to 20 uM measured after 24 hrs by Western blot analysis. The essentials: (§1)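 HepG2 cells exposed 24 h to test agent at final 1, 5, 10 or 20 μM. Lysis in RIPA buffer with protease inhibitor cocktail. Proteins resolved on 12% SDS-PAGE, blotted to nitrocellulose, and probed with antibodies to LC3B, P62, ATG5, ATG7, ATG4a and ATG4b. GAPDH served as loading control. Autophagosome formation was read as the LC3B II/I ratio.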
(In general: Immunoblotting shows a protein as a band on a membrane.)

Test [2] relates to HepG2. Description: Induction of autophagy in human HepG2 cells assessed as decrease in ATG4a protein level up to 20 uM measured after 24 hrs by Western blot analysis. The essentials: as §1
The test system of test [3] is HepG2. As to the kind of experiment: Induction of autophagy in human HepG2 cells assessed as increase in ATG7 protein level up to 20 uM measured after 24 hrs by Western blot analysis. In outline:
as §1

Test [4] deals with HepG2. Description: Induction of autophagy in human HepG2 cells assessed as increase in ATG5 protein level up to 20 uM measured after 24 hrs by Western blot analysis. In outline:
as §1

Test [5] concerns HepG2. Description: Induction of autophagy in human HepG2 cells assessed as increase in LC3B2/1 ratio up to 20 uM measured after 24 hrs by Western blot analysis. In outline: as §1
For test [6], the system named is HepG2. Description: Induction of autophagy in human HepG2 cells assessed as decrease in P62 protein level measured after 24 hrs by Western blot analysis. In outline: as §1
Another test deals with NCI-H460. Description: Cytotoxicity against human H460 cells by MTT assay. For orientation: Formazan colour is commonly taken as a measure of viable cells.
For another test, the system named is A549. Description: Cytotoxicity against human A549 cells by MTT assay.
For test [7], the system named is HepG2. As to the kind of experiment: Cytotoxicity against human HepG2 cells by MTT assay.
The next test concerns HCT-116. Description: Cytotoxicity against human HCT116 cells by MTT assay.

Activity calls are given as the source filed them. No cut-off for these calls is given here.

Turning to `CCCC(=O)C1=C2C=C(C)Oc3c4c(c(=O)cc(c32)C1=O)[C@]1(O)[C@H](O4)O[C@H](C)[C@@H](OC)[C@H]1O`, the result in the test with HepG2 [1], in the test on HepG2 [2], with HepG2 [3], in the test on HepG2 [4] and with HepG2 [5] was Active. The Activity result in the test on HepG2 [6] was “Dose-dependent effect”.

Take `CC[C@@H](O)C(=O)C1=C2C=C(C)Oc3c4c(c(=O)cc(c32)C1=O)[C@]1(O)[C@H](O4)O[C@H](C)[C@@H](OC)[C@H]1O`: the outcome in the test with HepG2 [1], in the test with HepG2 [2], in the test on HepG2 [3], in the test on HepG2 [4] and in the test with HepG2 [5] was Active. Further, the Activity entry in the test on HepG2 [6] is “Dose-dependent effect”.

For the compound `CC[C@H]1OC(=O)C[n+]2c(C)cc3c(c21)C(=O)c1cc(=O)c2c(c(O)c1-3)O[C@@H]1O[C@H](C)[C@@H](OC)[C@@H](O)[C@]21O`, the outcome with HepG2 [1], in the test on HepG2 [2], with HepG2 [3], in the test on HepG2 [4] and in the test with HepG2 [5] was Active. In addition, the Activity result in the test with HepG2 [6] is “Dose-dependent effect”.

Turning to `CC[C@@H](O)c1nc(C)cc2c1C(=O)c1cc(=O)c3c(c(O)c1-2)O[C@@H]1O[C@H](C)[C@@H](OC)[C@@H](O)[C@]31O`, the result with HepG2 [1], with HepG2 [2], in the test with HepG2 [3], in the test on HepG2 [4] and in the test on HepG2 [5] was Active. The IC50 in the test on NCI-H460, in the test with A549, in the test on HepG2 [7] and in the test with HCT-116 was 770 to 1800 µM each time. Also, the Activity entry in the test with HepG2 [6] was “Dose-dependent effect”.

Turning to `CC[C@H]1O[C@@](C)(O)C[n+]2c(C)cc3c(c21)C(=O)c1cc(=O)c2c(c(O)c1-3)O[C@@H]1O[C@H](C)[C@@H](OC)[C@@H](O)[C@]21O`, the result in the test with HepG2 [1], in the test on HepG2 [2], with HepG2 [3], with HepG2 [4] and in the test with HepG2 [5] was Active. For the same compound, the IC50 with NCI-H460, in the test with A549, in the test with HepG2 [7] and in the test with HCT-116 was 190 to 530 µM each time. In the test on HepG2 [6], the Activity result is “Dose-dependent effect”.
